Usually IC50 stands for the midpoint of a concentration-inhibition curve. Broadly, the MIC is the least concentration at which growth counts as inhibited. Read a high MIC as weaker potency.

≈ marks a conversion by molar mass, not a printed value. Bounds are passed on as bounds.

This is an account of results in ChEMBL document CHEMBL4011626, “Structure-Based Optimization of Pyridoxal 5'-Phosphate-Dependent Transaminase Enzyme (BioA) Inhibitors that Target Biotin Biosynthesis in Mycobacterium tuberculosis” (J Med Chem, 2017).

In experiment [1] the test system is Mycobacterium tuberculosis H37Rv. Kind of experiment: Inhibition of Bio-A in wild type Mycobacterium tuberculosis H37Rv after 9 days. The procedure, abridged:
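Wild-type Mtb H37Rv was pregrown in Sauton's medium with 1 μM biotin to OD580 1.0–1.2, washed twice in biotin-free Sauton's, and seeded at OD580 0.03 without biotin. Compounds were tested at 0.2–50 μM final, with no-compound controls, at 37 °C. OD580 was read at 9 days. MIC is the concentration giving 50% inhibition. Triplicate, two biological replicates.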

In experiment [2] the test system is Mycobacterium tuberculosis. Kind of experiment: Inhibition of Bio-A underexpressed in Mycobacterium tuberculosis in presence of anhydrotetracycline after 9 days. The method, boiled down:
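BioA-overexpressing or BioA-underexpressing Mtb strains were pregrown in Sauton's with 1 μM biotin, washed twice, and seeded at OD580 0.03 in biotin-free medium with 200 ng/mL anhydrotetracycline to set BioA expression. Compounds were tested at 0.2–50 μM final at 37 °C. OD580 was read after 9 days. MIC is the concentration giving 50% inhibition. Triplicate, two biological replicates.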

Experiment [3] deals with Mycobacterium tuberculosis H37Rv. Kind of experiment: Inhibition of Bio-A in wild type Mycobacterium tuberculosis H37Rv in presence of biotin after 9 days. The method, boiled down:
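Wild-type Mtb H37Rv was pregrown in Sauton's medium with 1 μM biotin to OD580 1.0–1.2, washed twice in biotin-free Sauton's, and seeded at OD580 0.03 with 1 μM biotin added. Compounds were tested at 0.2–50 μM final, with no-compound controls, at 37 °C. OD580 was read at 9 days. MIC is the concentration giving 50% inhibition. Triplicate, two biological replicates.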

Experiment [4] is described as follows: Inhibition of wild type Mycobacterium tuberculosis Bio-A using KAPA as substrate after 45 mins in presence of fluorescently labeled dethiobiotin tracer.
The test system of experiment [5] is Mycobacterium tuberculosis. Kind of experiment: Antibacterial activity against wild type Mycobacterium tuberculosis H37Rv after 14 days. In kind it is functional. To be noted: 336 h.

`CC(=O)c1ccc(N2CCC(C(=O)c3cccc(Cl)c3)CC2)cc1`: the MIC50 was determined as 4.1 µM (≈ 1.4 µg/mL) in experiment [1] and 6.8 µM in experiment [2].

Turning to `N#Cc1ccc(N2CCN(C(=O)c3cccc(Cl)c3)CC2)cc1`, the MIC50 was 18.5 µM (≈ 6.03 µg/mL) in experiment [1] and 44.8 µM in experiment [2].

On to `CC(=O)c1ccc(N2CCN(C(=O)c3cnn(C)c3)CC2)cc1`, for which the MIC50 was over 50 µM in experiment [1] and 11.3 µM in experiment [2].

For the compound `CC(=O)c1ccc(N2CCN(C(=O)c3ccc4c(c3)OCCCO4)CC2)cc1`, the MIC50 was over 50 µM in experiment [1] and 21.1 µM in experiment [2].

Regarding `COc1ccc(-c2ccc(N3CCN(C(=O)c4cccc(Cl)c4)CC3)cc2)nc1`, the figures for the MIC50 in experiment [1], in experiment [2] and in experiment [3] were 22 µM (≈ 8.97 µg/mL), 24.4 µM and over 50 µM, respectively.

On to `CC(=O)c1ccc(N2CCN(C(=O)c3cccc(Cl)c3)CC2)cc1`, for which the figures for the MIC50 in experiment [1] and in experiment [2] were 5.1 µM (≈ 1.75 µg/mL) and 0.5 µM, respectively.

For the compound `CC(=O)c1ccc(N2CCN(C(=O)c3cscn3)CC2)cc1`, the MIC50 in experiment [1] and in experiment [2] was over 50 µM throughout.

For the compound `CC(=O)c1ccc(-c2cn(Cc3cccc(Cl)c3)nn2)cc1`, the MIC50 in experiment [1] is 22 µM (≈ 6.86 µg/mL); in experiment [2] it was 24.4 µM; in experiment [3], over 50 µM.

Take `Cc1noc(-c2ccc(N3CCN(C(=O)c4cccc(Cl)c4)CC3)cc2)n1`: the MIC50 in experiment [1] and in experiment [2] was over 50 µM each time.

With `O=C1CCc2cc(N3CCN(C(=O)c4ccc5c(c4)OCO5)CC3)ccc21`, the figures for the MIC50 in experiment [1] and in experiment [2] were 1.7 µM (≈ 0.619 µg/mL) and 0.3 µM, respectively.

For the compound `CC(=O)c1ccc(N2CCN(C(=O)c3cncc(Cl)c3)CC2)cc1`, the MIC50 in experiment [1] and in experiment [2] was over 50 µM throughout.

Take `O=C1OCc2cc(N3CCN(C(=O)c4cccc(Cl)c4)CC3)ccc21`: the MIC50 in experiment [1] was 35 µM (≈ 12.5 µg/mL); in experiment [2], 1.8 µM.

Turning to `CC(=O)c1cccc(N2CCN(C(=O)c3cccc(Cl)c3)CC2)c1`, the MIC50 in experiment [1] is over 50 µM; in experiment [2], 26.6 µM.

As for `O=C(c1cccc(Cl)c1)N1CCN(c2ccc(-c3ccccn3)cc2)CC1`, the MIC50 in experiment [1] and in experiment [2] was over 50 µM throughout.

For `CC(=O)c1ccc(N2CCN(C(=O)c3cccnc3)CC2)cc1`, the MIC50 was over 50 µM in experiment [1] and 14.6 µM in experiment [2].

As to `CC(=O)c1ccc(-c2cn(Cc3cccc(Cl)c3)nn2)s1`, the MIC50 in experiment [1] and in experiment [2] was over 50 µM each time.

`CC(=O)c1ccc(N2CCC(C(=O)c3ccc4c(c3)OCO4)CC2)cc1`: the MIC50 in experiment [1] and in experiment [2] was over 50 µM each time.

As for `Cn1nnnc1-c1ccc(N2CCN(C(=O)c3cccc(Cl)c3)CC2)cc1`, the MIC50 in experiment [1] and in experiment [2] was over 50 µM each time.

Turning to `C/C(=N\O)c1ccc(N2CCN(C(=O)c3cccc(Cl)c3)CC2)cc1`, the MIC50 in experiment [1] came to 20.4 µM (≈ 7.3 µg/mL); in experiment [2], 15.1 µM.

`CC(=O)c1ccc(N2CCN(C(=O)c3cc(Cl)cc(Cl)c3)CC2)cc1`: the MIC50 in experiment [1] and in experiment [2] was over 50 µM throughout.

On to `CC(=O)c1ccc(N2CCN(C(=O)c3ccc4c(c3)OCO4)CC2)cc1`, for which the MIC50 in experiment [1] stood at 5.6 µM (≈ 1.97 µg/mL); in experiment [2] it was 0.4 µM. Also, the values for the MIC90 in experiment [1], in experiment [2] and in experiment [3] were 23.4 µM (≈ 8.25 µg/mL), 1.7 µM and over 50 µM, respectively. Besides, the IC50 in experiment [4] was found to be 155 nM. For the same compound, the lowest concentration to inhibit growth in experiment [5] (MIC) was 26 µM (≈ 9.16 µg/mL).

With `CCCCCC(=O)N1CCN(c2ccc(C(C)=O)cc2)CC1`, the MIC50 in experiment [1] was found to be 8.7 µM (≈ 2.63 µg/mL); in experiment [2] it was 10.6 µM.

For the compound `CCC(=O)N1CCN(c2ccc(C(C)=O)cc2)CC1`, the MIC50 in experiment [1] and in experiment [2] was over 50 µM in each case.

Take `COc1cc(Cl)cc(C(=O)N2CCN(c3ccc(C(C)=O)cc3)CC2)c1`: the MIC50 in experiment [1] worked out at 28.6 µM (≈ 10.7 µg/mL); in experiment [2], 18.3 µM.

As for `CC(=O)c1ccc(N2CCN(C(=O)c3ccc(Cl)c(Cl)c3)CC2)cc1`, the MIC50 came out at 10.2 µM (≈ 3.85 µg/mL) in experiment [1] and 1.9 µM in experiment [2].

Regarding `CCCC(=O)N1CCN(c2ccc(C(C)=O)cc2)CC1`, the MIC50 in experiment [1] and in experiment [2] was over 50 µM throughout.

Turning to `O=C1CCc2cc(N3CCN(C(=O)c4cccc(Cl)c4)CC3)ccc21`, the figures for the MIC50 in experiment [1] and in experiment [2] were 4.4 µM (≈ 1.56 µg/mL) and 0.3 µM, respectively.

Take `COC(=O)c1ccc(N2CCN(C(=O)c3cccc(Cl)c3)CC2)cc1`: the MIC50 in experiment [1] and in experiment [2] was over 50 µM each time.

Consider `O=C(c1cccc(Cl)c1)N1CCN(c2ccc3c(c2)COC3)CC1`, for which the MIC50 in experiment [1] was 40.8 µM (≈ 14 µg/mL); in experiment [2], 12.8 µM.

For `CN1Cc2cc(N3CCN(C(=O)c4cccc(Cl)c4)CC3)ccc2C1=O`, the MIC50 in experiment [1] amounted to 15.2 µM (≈ 5.62 µg/mL); in experiment [2] it was 1.2 µM.

As for `O=C(c1cccc(Cl)c1)N1CCN(c2ccc(-c3ccno3)cc2)CC1`, the MIC50 amounted to 6.7 µM (≈ 2.46 µg/mL) in experiment [1] and 0.4 µM in experiment [2].

`CC(=O)c1ccc(N2CCN(C(=O)c3cccc(Cl)c3)CC2)s1`: the MIC50 in experiment [1] was found to be 9.9 µM (≈ 3.45 µg/mL); in experiment [2] it was 1.1 µM.

With `O=C(c1cccc(Cl)c1)N1CCN(c2ccc([N+](=O)[O-])cc2)CC1`, the MIC50 in experiment [1] came to 15.4 µM (≈ 5.33 µg/mL); in experiment [2], 4.7 µM.

As to `CC(=O)c1ccc(N2CCN(C(=O)c3ccc4c(c3)OCCO4)CC2)cc1`, the MIC50 is over 50 µM in experiment [1] and 10.4 µM in experiment [2].

Turning to `CC(=O)c1ccc(N2CCN(C(=O)CC(C)C)CC2)cc1`, the MIC50 in experiment [1] and in experiment [2] was over 50 µM in each case.
